Source: ChEMBL document CHEMBL4613263, “Optimization of Tetrahydroindazoles as Inhibitors of Human Dihydroorotate Dehydrogenase and Evaluation of Their Activity and In Vitro Metabolic Stability” (J Med Chem, 2020)
Calls of active or inactive are those of the source. No cut-off for these calls is given here.

Experiments:
[1] = Cytotoxicity against human HNDF cells assessed as reduction in cell viability incubated for 72 hrs by SRB assay; assay type: cell-based; settings: Homo sapiens, 72 h; read-out: IC50
Outline: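 Human normal dermal fibroblasts seeded at 15×10^2 per well and left 24 h, then exposed to compound for 72 h with 0.1% DMSO final. Cells fixed with TCA at 4 °C for 1 h, stained with SRB, solubilized in 10 mM Tris and read at 490 nm. Values normalized to DMSO control. Tabulated means come only from experiments where IC50 fell below 10 000 nM.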

[2] = biological target: T1, Dihydroorotate dehydrogenase (quinone), mitochondrial (Homo sapiens, UniProt Q02127); experiment: Inhibition of DHODH in human ARN8 cells assessed as induction of DNA damage by measuring increase in p53 phosphorylation at Ser15 at 20 nM incubated for 24 hrs in presence of pan-caspase inhibitor, Z-VAD-FMK by Western blot analysis; assay type: cell-based
Outline: (§1)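 ARN8 cells treated 24 h at 20 nM, with 20 µM Z-VAD-FMK or vehicle added 4.5 h before harvest. Etoposide arm was 20 µM for 1 h alongside Z-VAD-FMK. Lysates normalized for protein and analysed by western blot for p53, p-Ser15 p53, γ-H2AX, H2AX and cleaved PARP (85 kDa) against stain-free total-protein loading.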

[3] = biological target: T1, Dihydroorotate dehydrogenase (quinone), mitochondrial; experiment: Inhibition of DHODH in human ARN8 cells assessed as induction of DNA damage by measuring increase in p53 phosphorylation at Ser15 at 20 nM incubated for 24 hrs by Western blot analysis; assay type: cell-based
Outline: (§2)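 ARN8 cells seeded at 15×10^4 per well and left 24 h. Treated 24 h at 20 nM, or with etoposide at 20 µM for 1 h, with 100 µM uridine where indicated. Lysates made in LDS buffer and protein-normalized, then run on 4–15% gels and transferred to PVDF. Phospho-proteins blocked in BSA, others in milk; primary antibodies overnight at 4 °C, ECL detection. Loading judged by stain-free total protein.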

[4] = biological target: T1, Dihydroorotate dehydrogenase (quinone), mitochondrial; experiment: Inhibition of […] in human ARN8 cells assessed as increase in Bax protein expression at 20 nM incubated for 24 hrs by Western blot analysis; assay type: cell-based
[5] = biological target: T1, Dihydroorotate dehydrogenase (quinone), mitochondrial; experiment: Inhibition of DHOH in human ARN8 cells assessed as increase in YOYO3 positive cells at 20 nM incubated for 48 hrs in presence of 100 uM […], uridine measured every 2 hrs by YOYO-3 staining based live cell imaging analysis
Outline: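 ARN8 cells seeded at 4×10^3 per well and left 24 h, then given 20 nM compound in medium containing 2 µM caspase-3/7 substrate and 0.3 µM YOYO-3 (0.2% DMSO). Where indicated, 100 µM uridine or 20 µM Z-VAD-FMK was added. Cells imaged every 2 h for 48.5 h in an IncuCyte. Positive-cell counts per mm² normalized to confluence %; mean ± SD of three technical replicates.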

[6] = biological target: T1, Dihydroorotate dehydrogenase (quinone), mitochondrial; experiment: Inhibition of recombinant human DHODH using dihydroorotic acid as substrate in presence of 2 nM of DHODH by DCIP assay
[7] = biological target: T1, Dihydroorotate dehydrogenase (quinone), mitochondrial; experiment: Inhibition of […] in human ARN8 cells assessed as decrease in Bcl2 protein expression at 20 nM incubated for 24 hrs in presence of pan-caspase inhibitor, Z-VAD-FMK by Western blot analysis; assay type: cell-based
[8] = biological target: T1, Dihydroorotate dehydrogenase (quinone), mitochondrial; experiment: Inhibition of DHODH in human ARN8 cells assessed as induction of DNA damage by measuring increase in gammaH2AX level at 20 nM incubated for 24 hrs in presence of 100 uM […], uridine by Western blot analysis; assay type: cell-based; outline: as §2
[9] = biological target: T1, Dihydroorotate dehydrogenase (quinone), mitochondrial; experiment: Inhibition of DHODH in human ARN8 cells assessed as activation of p53-dependent transcription at 0.05 to 10 uM incubated for 16 hrs by CPRG assay; assay type: cell-based
Outline: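 ARN8 cells carrying the RGCΔFos-LacZ p53 reporter seeded at 2×10^4 per well and left 24 h, then treated 16 h (0.1% DMSO final, ±100 µM uridine). Cells washed, lysed and frozen at −20 °C for at least 2 h. β-galactosidase measured with CPRG substrate at pH 7.5, read at 590 nm after 24 h. Result is fold change vs DMSO; mean ± SD of three technical replicates.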

[10] = biological target: T1, Dihydroorotate dehydrogenase (quinone), mitochondrial; experiment: Inhibition of DHOH in human ARN8 cells assessed as increase in cleaved PARP level at 20 nM incubated for 24 hrs by Western blot analysis; assay type: cell-based; outline: as §1
[11] = biological target: T1, Dihydroorotate dehydrogenase (quinone), mitochondrial; experiment: Inhibition of DHODH in human ARN8 cells assessed as increase in p53 level at 20 nM incubated for 24 hrs by Western blot analysis; assay type: cell-based; outline: as §2
[12] = biological target: T1, Dihydroorotate dehydrogenase (quinone), mitochondrial; experiment: Inhibition of […] in human ARN8 cells assessed as decrease in Bcl2 protein expression at 20 nM incubated for 24 hrs by Western blot analysis; assay type: cell-based
[13] = biological target: T1, Dihydroorotate dehydrogenase (quinone), mitochondrial; experiment: Inhibition of DHOH in human ARN8 cells assessed as gammaH2AX level at 20 nM incubated for 24 hrs treated with pan-capse inhibitor, Z-VAD-FMK for 4.5 hrs prior to harvesting by Western blot analysis; assay type: cell-based; outline: as §1

T1 sequence (Q02127 whole entry): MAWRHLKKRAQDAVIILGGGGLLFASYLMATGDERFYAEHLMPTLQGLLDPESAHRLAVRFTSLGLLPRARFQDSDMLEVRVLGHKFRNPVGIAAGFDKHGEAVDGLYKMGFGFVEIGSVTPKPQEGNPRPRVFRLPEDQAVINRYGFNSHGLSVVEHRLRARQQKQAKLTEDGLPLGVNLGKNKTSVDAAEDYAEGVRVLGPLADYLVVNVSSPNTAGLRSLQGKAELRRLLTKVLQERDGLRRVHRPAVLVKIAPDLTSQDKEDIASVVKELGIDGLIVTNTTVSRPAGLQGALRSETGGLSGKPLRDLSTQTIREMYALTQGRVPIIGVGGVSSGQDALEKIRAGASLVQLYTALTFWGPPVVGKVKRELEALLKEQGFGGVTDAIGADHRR

inhibition [4]: Active | inhibition [5]: inactive | IC50 [6]: 2.3 nM | inhibition [7]: Active | inhibition [9]: Active | inhibition [10]: Active | inhibition [11]: Active | inhibition [12]: Active | inhibition [13]: inactive
SMILES: O=C(N[C@@H]1CCCc2c1cnn2-c1ccccc1F)c1ncn2c1CCCC2
IC50 [1]: > 10000 nM | inhibition [2]: Active | inhibition [3]: Active | inhibition [8]: inactive
